Results as given in ChEMBL document CHEMBL1127320, “Dual-action cephalosporins incorporating a 3'-tertiary-amine-linked quinolone” (J Med Chem, 1994).
Values after ≈ are worked out from the molar mass of the structure shown.

Assays:
Staphylococcus aureus [1] = assay: In vitro minimum inhibitory concentration was measured against Staphylococcus aureus 753 (Methicillin resistant) strain.; format: functional
Streptococcus pneumoniae = assay: In vitro minimum inhibitory concentration was measured against Streptococcus pneumoniae 6301 strain; format: functional
How it was run: (§1)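 Streptococci were tested on brain heart infusion agar plus 20 units/mL catalase, Proteus on Mueller-Hinton with 3% agar, and others on Mueller-Hinton agar. Inocula were 100-fold-diluted overnight cultures, about 3 × 10^4 CFU/spot, read after overnight incubation at 36 °C.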

Pseudomonas aeruginosa [2] = assay: In vitro minimum inhibitory concentration was measured against Pseudomonas aeruginosa 18S/H strain.; format: functional; how it was run: as §1
Escherichia coli [3] = assay: In vitro minimum inhibitory concentration was measured against Escherichia coli ATCC 25922 strain.; format: functional; how it was run: as §1
Klebsiella pneumoniae = assay: In vitro minimum inhibitory concentration was measured against Klebsiella pneumoniae A strain.; format: functional; how it was run: as §1
Micrococcus luteus = assay: In vitro minimum inhibitory concentration was measured against Micrococcus luteus ATCC 9341 strain.; format: functional; how it was run: as §1
Escherichia coli [4] = assay: In vitro minimum inhibitory concentration was measured against Escherichia coli 257 strain.; format: functional; how it was run: as §1
Streptococcus pyogenes = assay: In vitro minimum inhibitory concentration was measured against Streptococcus pyogenes 4 strain.; format: functional; how it was run: as §1
Serratia marcescens = assay: In vitro minimum inhibitory concentration was measured against Serratia marcescens 1071(beta lactamase producer) strain.; format: functional; how it was run: as §1
Enterobacter cloacae [5] = assay: In vitro minimum inhibitory concentration was measured against Enterobacter cloacae p99 (beta lactamase producer) strain.; format: functional
Escherichia coli [6] = assay: In vitro minimum inhibitory concentration was measured against Escherichia coli TEM-1 (Beta lactamase producer) strain.; format: functional; how it was run: as §1
Enterococcus faecalis = assay: In vitro minimum inhibitory concentration was measured against Enterococcus faecalis ATCC 29212 strain.; format: functional; how it was run: as §1
Pseudomonas aeruginosa [7] = assay: In vitro minimum inhibitory concentration was measured against Pseudomonas aeruginosa 8780 strain.; format: functional; how it was run: as §1
Staphylococcus aureus [8] = assay: In vitro minimum inhibitory concentration was measured against Staphylococcus aureus smith strain.; format: functional
Proteus vulgaris = assay: In vitro minimum inhibitory concentration was measured against Proteus vulgaris 1028BC (beta lactamase producer) strain.; format: functional; how it was run: as §1
Enterobacter cloacae [9] = assay: In vitro minimum inhibitory concentration was measured against Enterobacter cloacae 5699 strain.; format: functional
Citrobacter freundii = assay: In vitro minimum inhibitory concentration was measured against Citrobacter freundii BS-16 (beta lactamase producer) strain.; format: functional
How it was run: as §1, with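 “MICs were determined by agar dilution with 2-fold dilutions giving final 128–0.0156 µg/mL, extended to 0.000977 µg/mL where needed. Streptococci” for “Streptococci”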

Proteus mirabilis = assay: In vitro minimum inhibitory concentration was measured against Proteus mirabilis 90 strain.; format: functional; how it was run: as §1
Staphylococcus aureus [10] = assay: In vitro minimum inhibitory concentration was measured against Staphylococcus aureus 67-0 (Methicillin resistant) strain.; format: functional
Escherichia coli [11] = assay: Minimum inhibitory concentration against E. coli UB1005 (DC0)
[12] = test system: Penicillin-binding protein 3 (Escherichia coli); assay: Affinity for penicillin binding protein 3 of Escherichia coli UB1005 (DC0) was evaluated.; parameters: unit not given here
[13] = target: T1, Peptidoglycan D,D-transpeptidase MrdA (Escherichia coli K-12) (UniProt P0AD65); assay: Affinity for penicillin binding protein 2 of Escherichia coli UB1005 (DC0) was evaluated.; parameters: unit not given here
T1 sequence (whole entry): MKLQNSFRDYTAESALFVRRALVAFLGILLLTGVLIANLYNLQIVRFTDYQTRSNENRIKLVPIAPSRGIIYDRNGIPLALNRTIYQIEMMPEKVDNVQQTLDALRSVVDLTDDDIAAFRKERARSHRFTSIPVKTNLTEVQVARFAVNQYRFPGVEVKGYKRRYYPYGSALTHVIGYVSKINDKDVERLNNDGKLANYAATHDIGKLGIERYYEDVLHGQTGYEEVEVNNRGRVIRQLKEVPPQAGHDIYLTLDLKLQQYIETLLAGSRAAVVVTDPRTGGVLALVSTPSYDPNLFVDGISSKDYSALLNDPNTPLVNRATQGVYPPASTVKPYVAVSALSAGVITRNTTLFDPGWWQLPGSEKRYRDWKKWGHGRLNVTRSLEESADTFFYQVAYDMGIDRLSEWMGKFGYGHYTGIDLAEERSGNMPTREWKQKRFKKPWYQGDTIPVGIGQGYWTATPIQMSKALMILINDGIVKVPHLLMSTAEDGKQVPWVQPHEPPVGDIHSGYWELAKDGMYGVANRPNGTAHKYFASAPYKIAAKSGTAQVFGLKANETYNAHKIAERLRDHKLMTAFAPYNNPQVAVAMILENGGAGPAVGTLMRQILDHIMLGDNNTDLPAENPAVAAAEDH
How it was run: (§2)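 Solubilised membranes from sonicated E. coli UB1005 served as the binding-protein source. Binding was read as inhibition of [14C]penicillin G binding.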

Escherichia coli [14] = assay: Minimum inhibitory concentration for DC2, a permeability mutant
How it was run: as §1, with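 “MICs were determined by agar dilution with 2-fold dilutions giving final 128–0.0156 µg/mL, extended to 0.000977 µg/mL where needed. Streptococci” for “Streptococci”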

[15] = target: T2, Penicillin-binding protein 1A (Escherichia coli K-12) (UniProt P02918); assay: Affinity for penicillin binding protein 1a of Escherichia coli UB1005 (DC0) was evaluated.; parameters: unit not given here; how it was run: as §2
T2 sequence (whole entry): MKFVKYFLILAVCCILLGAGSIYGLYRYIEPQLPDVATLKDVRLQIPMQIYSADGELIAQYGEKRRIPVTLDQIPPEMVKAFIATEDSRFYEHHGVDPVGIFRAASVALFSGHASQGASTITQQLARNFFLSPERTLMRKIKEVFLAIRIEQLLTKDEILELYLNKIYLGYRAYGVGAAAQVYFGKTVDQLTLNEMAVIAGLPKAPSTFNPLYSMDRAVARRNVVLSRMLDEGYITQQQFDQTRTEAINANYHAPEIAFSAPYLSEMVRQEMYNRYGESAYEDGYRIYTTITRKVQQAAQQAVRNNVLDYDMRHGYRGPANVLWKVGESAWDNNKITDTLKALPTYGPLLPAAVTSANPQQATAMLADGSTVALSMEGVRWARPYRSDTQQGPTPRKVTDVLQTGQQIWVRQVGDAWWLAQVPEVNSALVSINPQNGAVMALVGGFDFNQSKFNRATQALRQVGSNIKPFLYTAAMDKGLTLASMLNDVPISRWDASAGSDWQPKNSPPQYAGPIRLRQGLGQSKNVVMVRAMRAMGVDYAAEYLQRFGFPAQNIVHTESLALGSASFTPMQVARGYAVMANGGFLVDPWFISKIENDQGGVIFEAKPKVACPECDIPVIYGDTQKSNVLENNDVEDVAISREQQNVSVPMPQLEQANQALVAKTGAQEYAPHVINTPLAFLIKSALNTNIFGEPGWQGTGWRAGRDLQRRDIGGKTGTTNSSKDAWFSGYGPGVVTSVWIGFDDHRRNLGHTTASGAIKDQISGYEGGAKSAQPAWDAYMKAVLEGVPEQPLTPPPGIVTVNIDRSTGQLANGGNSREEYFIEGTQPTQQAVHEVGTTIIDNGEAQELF

[16] = target: T3, Penicillin-binding protein 1B (Escherichia coli K-12) (UniProt P02919); assay: Affinity for penicillin binding protein 1b of Escherichia coli UB1005 (DC0) was evaluated.; parameters: unit not given here; how it was run: as §2
T3 sequence (whole entry): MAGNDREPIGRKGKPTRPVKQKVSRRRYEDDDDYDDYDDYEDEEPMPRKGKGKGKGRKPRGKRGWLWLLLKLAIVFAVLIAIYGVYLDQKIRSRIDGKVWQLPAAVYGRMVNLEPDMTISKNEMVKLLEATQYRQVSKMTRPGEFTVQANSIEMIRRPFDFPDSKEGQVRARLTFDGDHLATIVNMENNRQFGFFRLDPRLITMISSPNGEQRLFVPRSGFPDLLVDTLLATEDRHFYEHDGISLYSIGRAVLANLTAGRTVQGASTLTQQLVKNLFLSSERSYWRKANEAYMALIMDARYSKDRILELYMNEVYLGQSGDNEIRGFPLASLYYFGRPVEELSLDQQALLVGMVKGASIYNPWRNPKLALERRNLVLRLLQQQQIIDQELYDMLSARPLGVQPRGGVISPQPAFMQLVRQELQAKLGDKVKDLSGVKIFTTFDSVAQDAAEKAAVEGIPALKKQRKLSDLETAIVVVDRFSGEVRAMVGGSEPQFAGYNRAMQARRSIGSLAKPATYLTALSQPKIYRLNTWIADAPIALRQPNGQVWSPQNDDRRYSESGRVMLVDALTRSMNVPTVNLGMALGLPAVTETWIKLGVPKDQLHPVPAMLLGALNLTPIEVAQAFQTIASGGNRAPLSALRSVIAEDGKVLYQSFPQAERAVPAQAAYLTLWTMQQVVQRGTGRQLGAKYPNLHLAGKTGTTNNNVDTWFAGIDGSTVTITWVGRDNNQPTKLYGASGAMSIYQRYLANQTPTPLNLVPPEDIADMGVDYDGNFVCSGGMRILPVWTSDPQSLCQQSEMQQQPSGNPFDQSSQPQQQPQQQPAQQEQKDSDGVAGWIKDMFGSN

SMILES | MIC (Staphylococcus aureus [1]) | MIC (Streptococcus pneumoniae) | MIC (Pseudomonas aeruginosa [2]) | MIC (Escherichia coli [3]) | MIC (Klebsiella pneumoniae) | MIC (Micrococcus luteus) | MIC (Escherichia coli [4]) | MIC (Streptococcus pyogenes) | MIC (Serratia marcescens) | MIC (Enterobacter cloacae [5]) | MIC (Escherichia coli [6]) | MIC (Enterococcus faecalis) | MIC (Pseudomonas aeruginosa [7]) | MIC (Staphylococcus aureus [8]) | MIC (Proteus vulgaris) | MIC (Enterobacter cloacae [9]) | MIC (Citrobacter freundii) | MIC (Proteus mirabilis) | MIC (Staphylococcus aureus [10]) | MIC (Escherichia coli [11]) | also measured
CC(=O)OCC1=C(C(=O)O)N2C(=O)[C@@H](NC(=O)C(O)c3ccccc3)[C@H]2SC1 (some centres undefined) | 128 µg/mL (≈ 315 µM) | 0.125 µg/mL (≈ 0.308 µM) | > 128 µg/mL | 2 µg/mL (≈ 4.92 µM) | 2 µg/mL (≈ 4.92 µM) | 0.125 µg/mL (≈ 0.308 µM) | 2 µg/mL (≈ 4.92 µM) | 0.063 µg/mL (≈ 0.155 µM) | > 128 µg/mL | > 128 µg/mL | 8 µg/mL (≈ 19.7 µM) | 16 µg/mL (≈ 39.4 µM) | > 128 µg/mL | 0.5 µg/mL (≈ 1.23 µM) | > 128 µg/mL | 16 µg/mL (≈ 39.4 µM) | > 128 µg/mL | 2 µg/mL (≈ 4.92 µM) | 64 µg/mL (≈ 157 µM) |  | 
Nc1nc(/C(=N/OCC(=O)O)C(=O)N[C@@H]2C(=O)N3C(C(=O)O)=C(CN4CCN(c5cc6c(cc5F)c(=O)c(C(=O)O)cn6C5CC5)CC4)CS[C@H]23)cs1 | 8 µg/mL (≈ 10.4 µM) | 0.25 µg/mL (≈ 0.324 µM) | 4 µg/mL (≈ 5.19 µM) | 0.5 µg/mL (≈ 0.649 µM) | 1 µg/mL (≈ 1.3 µM) | 1 µg/mL (≈ 1.3 µM) | 0.25 µg/mL (≈ 0.324 µM) | 0.125 µg/mL (≈ 0.162 µM) | 2 µg/mL (≈ 2.59 µM) | 0.25 µg/mL (≈ 0.324 µM) | 0.5 µg/mL (≈ 0.649 µM) | 16 µg/mL (≈ 20.8 µM) | 8 µg/mL (≈ 10.4 µM) | 8 µg/mL (≈ 10.4 µM) | 1 µg/mL (≈ 1.3 µM) | 1 µg/mL (≈ 1.3 µM) | 1 µg/mL (≈ 1.3 µM) | 2 µg/mL (≈ 2.59 µM) | 32 µg/mL (≈ 41.5 µM) | 2 µg/mL (≈ 2.59 µM) | Binding affinity [12]: 2; Binding affinity [13]: > 100; MIC (Escherichia coli [14]): 4 µg/mL (≈ 5.19 µM); Binding affinity [15]: > 100; Binding affinity [16]: > 100
CC(C)(O/N=C(\C(=O)N[C@@H]1C(=O)N2C(C(=O)O)=C(CN3CCN(c4cc5c(cc4F)c(=O)c(C(=O)O)cn5C4CC4)CC3)CS[C@H]12)c1csc(N)n1)C(=O)O | 8 µg/mL (≈ 10 µM) | 0.25 µg/mL (≈ 0.313 µM) | 2 µg/mL (≈ 2.5 µM) | 0.25 µg/mL (≈ 0.313 µM) | 0.5 µg/mL (≈ 0.626 µM) | 2 µg/mL (≈ 2.5 µM) | 0.25 µg/mL (≈ 0.313 µM) | 0.25 µg/mL (≈ 0.313 µM) | 1 µg/mL (≈ 1.25 µM) | 0.5 µg/mL (≈ 0.626 µM) | 0.5 µg/mL (≈ 0.626 µM) | 8 µg/mL (≈ 10 µM) | 8 µg/mL (≈ 10 µM) | 8 µg/mL (≈ 10 µM) | 1 µg/mL (≈ 1.25 µM) | 1 µg/mL (≈ 1.25 µM) | 0.125 µg/mL (≈ 0.156 µM) | 2 µg/mL (≈ 2.5 µM) | 16 µg/mL (≈ 20 µM) | 4 µg/mL (≈ 5.01 µM) | Binding affinity [12]: 2; Binding affinity [13]: 100; MIC (Escherichia coli [14]): 0.25 µg/mL (≈ 0.313 µM); Binding affinity [15]: 100; Binding affinity [16]: 100
